Reference: ChEMBL document CHEMBL1125231, “Synthesis, peroxidating ability, and antineoplastic evaluation of 1-[(aminoalkyl)amino]-4-hydroxy-10-imino-9-anthracenones” (J Med Chem, 1991)
Converted amounts (≈) assume the structure as drawn.

Assays:
[1] = system: L1210; assay: Effective concentration against inhibition of L1210 mouse leukemia cells in tissue culture; format: functional, cell-based
Procedure, shortened: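 L1210 mouse leukemia cells seeded at 0.05 × 10^6 cells/mL. Compounds, as hydrochlorides dissolved in 50% ethanol, added at four concentrations. Growth over 48 h measured by cellular protein content. EC50 taken as the concentration giving 50% inhibition of 48-h growth.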

[2] = The capacity to stimulate NADH oxidation was determined.; format: functional
Procedure, shortened: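 Cell-free NADH oxidation in 1 mL of 0.05 M Tris-HCl, pH 7.2, with 100 µM compound (hydrochloride), 100 µM NADH and 1 unit/mL NADH dehydrogenase. NADH consumption started by adding the enzyme. Rate expressed as µmol/min.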

[3] = system: P388; assay: In vivo inhibitory activity against P388 murine leukemia cells and the ratio of medium survival time expressed as percent of untreated controls (%T/C) at dose of 80 mg/kg (7/7*); format: functional, Mus musculus
[4] = system: P388; assay: In vivo inhibitory activity against P388 murine leukemia cells and the ratio of medium survival time expressed as percent of untreated controls (%T/C) at doses of 10,5,2,5 mg/kg (7/7*); format: functional, Mus musculus
[5] = system: P388; assay: In vivo inhibitory activity against P388 murine leukemia cells and the ratio of medium survival time expressed as percent of untreated controls (%T/C) at doses of 40,20mg/kg (7/7*); format: functional, Mus musculus
[6] = system: P388; assay: In vivo inhibitory activity against P388 murine leukemia cells and the ratio of medium survival time expressed as percent of untreated controls (%T/C) at dose of 12.5 mg/kg (6/6*); format: functional, Mus musculus
[7] = system: P388; assay: In vivo inhibitory activity against P388 murine leukemia cells and the ratio of medium survival time expressed as percent of untreated controls (%T/C) at dose of 25 mg/kg (6/6*); format: functional, Mus musculus
[8] = system: P388; assay: In vivo inhibitory activity against P388 murine leukemia cells and the ratio of medium survival time expressed as percent of untreated controls (%T/C) at dose of 3.12 mg/kg (6/6*); format: functional, Mus musculus
[9] = system: P388; assay: In vivo inhibitory activity against P388 murine leukemia cells and the ratio of medium survival time expressed as percent of untreated controls (%T/C) at dose of 6.25 mg/kg (6/6*); format: functional, Mus musculus
[10] = system: P388; assay: In vivo inhibitory activity against P388 murine leukemia cells and the ratio of medium survival time expressed as percent of untreated controls (%T/C) at dose of 10 mg/kg (6/6*); format: functional, Mus musculus
[11] = system: P388; assay: In vivo inhibitory activity against P388 murine leukemia cells and the ratio of medium survival time expressed as percent of untreated controls (%T/C) at dose of 2.5 mg/kg (6/6*); format: functional, Mus musculus
[12] = system: P388; assay: In vivo inhibitory activity against P388 murine leukemia cells and the ratio of medium survival time expressed as percent of untreated controls (%T/C) at dose of 20 mg/kg (6/6*); format: functional, Mus musculus
[13] = system: P388; assay: In vivo inhibitory activity against P388 murine leukemia cells and the ratio of medium survival time expressed as percent of untreated controls (%T/C) at dose of 80 mg/kg (5/6*); format: functional, Mus musculus
[14] = system: P388; assay: In vivo inhibitory activity against P388 murine leukemia cells and the ratio of medium survival time expressed as percent of untreated controls (%T/C) at dose of 40 mg/kg (6/6*); format: functional, Mus musculus
[15] = system: P388; assay: In vivo inhibitory activity against P388 murine leukemia cells and the ratio of medium survival time expressed as percent of untreated controls (%T/C) at dose of 5 mg/kg (6/6*); format: functional, Mus musculus
[16] = system: P388; assay: In vivo inhibitory activity against P388 murine leukemia cells and the ratio of medium survival time expressed as percent of untreated controls (%T/C) at dose of 10 mg/kg (7/7*); format: functional, Mus musculus
[17] = system: P388; assay: In vivo inhibitory activity against P388 murine leukemia cells and the ratio of medium survival time expressed as percent of untreated controls (%T/C) at doses of 80,40,20mg/kg (7/7*); format: functional, Mus musculus
[18] = system: P388; assay: In vivo inhibitory activity against P388 murine leukemia cells and the ratio of medium survival time expressed as percent of untreated controls (%T/C) at dose of 2.5 mg/kg (7/7*); format: functional, Mus musculus
[19] = system: P388; assay: In vivo inhibitory activity against P388 murine leukemia cells and the ratio of medium survival time expressed as percent of untreated controls (%T/C) at dose of 5 mg/kg (7/7*); format: functional, Mus musculus
[20] = system: P388; assay: In vivo inhibitory activity against P388 murine leukemia cells and the ratio of medium survival time expressed as percent of untreated controls (%T/C) at dose of 12.5 mg/kg (7/7*); format: functional, Mus musculus
[21] = system: P388; assay: In vivo inhibitory activity against P388 murine leukemia cells and the ratio of medium survival time expressed as percent of untreated controls (%T/C) at dose of 25 mg/kg (7/7*); format: functional, Mus musculus
[22] = system: P388; assay: In vivo inhibitory activity against P388 murine leukemia cells and the ratio of medium survival time expressed as percent of untreated controls (%T/C) at doses of 6.25,3.12,1.56mg/kg (7/7*); format: functional, Mus musculus
[23] = system: P388; assay: In vivo inhibitory activity against P388 murine leukemia cells and the ratio of medium survival time expressed as percent of untreated controls (%T/C) at dose of 50 mg/kg (7/7*); format: functional, Mus musculus
[24] = system: P388; assay: In vivo inhibitory activity against P388 murine leukemia cells and the ratio of medium survival time expressed as percent of untreated controls (%T/C) at dose of 15 mg/kg (7/7*); format: functional, Mus musculus
[25] = system: P388; assay: In vivo inhibitory activity against P388 murine leukemia cells and the ratio of medium survival time expressed as percent of untreated controls (%T/C) at dose of 7.5 mg/kg (7/7*); format: functional, Mus musculus
[26] = system: P388; assay: In vivo inhibitory activity against P388 murine leukemia cells and the ratio of medium survival time expressed as percent of untreated controls (%T/C) at doses of 60,30mg/kg (7/7*); format: functional, Mus musculus
[27] = system: P388; assay: In vivo inhibitory activity against P388 murine leukemia cells and the ratio of medium survival time expressed as percent of untreated controls (%T/C) at dose of 3.78, 1.87 mg/kg (7/7*); format: functional, Mus musculus

With CN(C)CCNc1ccc(O)c2c1C(=O)c1ccccc1C2=N the EC50 [1] was 2.21 µg/mL (≈ 7.14 µM), the NADH oxidn [2] was 17.7 µM/min and the T/C [3] was 125%. For the same compound, the T/C [4] was 92% and the T/C [5] was 100%.

With COc1cccc2c1C(=N)c1c(O)ccc(NCCNCCO)c1C2=O the EC50 [1] was 2.8 µg/mL (≈ 7.88 µM).

With O=C1c2ccccc2C(=O)c2c(NCCNCCO)ccc(NCCNCCO)c21 [AMETANTRONE] the EC50 [1] was 0.21 µg/mL (≈ 0.509 µM), the NADH oxidation [2] was 28.9 µM/min and the T/C [6] was 300%. It also gave a T/C [7] of 200%, a T/C [8] of 190% and a T/C [9] of 210%.

In the case of N=C1c2ccccc2C(=O)c2c(NCCN)ccc(O)c21, the EC50 [1] is reported as 0.89 µg/mL (≈ 3.16 µM), the NADH oxidn [2] is reported as 20.9 µM/min and the T/C [10] is reported as 118%. For the same compound, the T/C [11] was 100%, the T/C [12] was 109% and the T/C [13] was 55%. For the same compound, the T/C [14] was 118% and the T/C [15] was 109%.

N=C1c2ccccc2C(=O)c2c(NCCNCCO)ccc(O)c21 showed an EC50 [1] of 1.43 µg/mL (≈ 4.4 µM), an NADH oxidn [2] of 19.3 µM/min and a T/C [16] of 150%. For the same compound, the T/C [17] was 160%, the T/C [18] was 120% and the T/C [19] was 130%.

Work on NCCNc1ccc(O)c2c1C(=O)c1ccccc1C2=O yielded an EC50 [1] of 0.24 µg/mL (≈ 0.85 µM) and an NADH oxidation [2] of 25.7 µM/min.

For O=C1c2ccccc2C(=O)c2c(NCCNCCO)ccc(O)c21, the EC50 [1] was 0.27 µg/mL (≈ 0.827 µM), the NADH oxidation [2] was 28.9 µM/min and the T/C [20] was 109%. It also gave a T/C [21] of 117%, a T/C [22] of 100% and a T/C [23] of 127%.

For CN(C)CCNc1ccc(O)c2c1C(=O)c1ccccc1C2=O, the EC50 [1] was 0.33 µg/mL (≈ 1.06 µM), the NADH oxidation [2] was 25.7 µM/min and the T/C [24] was 109%. It also gave a T/C [25] of 100%, a T/C [26] of 117% and a T/C [27] of 91%.
